What is called Ki is the equilibrium dissociation constant of an inhibitor or competing ligand from its target. As usually defined, the ED50 is the dose at which the effect has come halfway, by size or by number of responders.

Our source for the pD2, Ki and ED50 values is ChEMBL document CHEMBL1128351, “A novel pyrrolidine analog of histamine as a potent, highly selective histamine H3 receptor agonist” (J Med Chem, 1995).

Active and inactive are the calls of the source. The calls are words filed in the database; no cut-off is given here.

For assay [1], the target named is Histamine H1 receptor (Cavia porcellus) (UniProt P31389). As to conditions: Ileum, 10 uM.
Assay [2] concerns the target Histamine H3 receptor (Cavia porcellus) (UniProt Q9JI35). As to conditions: Ileum.
The target of assay [3] is Histamine H3 receptor (Cavia porcellus, UniProt Q9JI35). As to the kind of experiment: Binding affinity against Histamine H3 receptor. Summed up: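 H3 receptor binding Ki values are the mean of two independent experiments, with errors given as the range from the mean.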
Assay [4] has as its target Histamine H3 receptor (Cavia porcellus) (UniProt Q9JI35). As to conditions: Ileum, 1 uM.
Assay [5] concerns the target Histamine H1 receptor (Cavia porcellus, UniProt P31389). The assay can be described thus: Binding affinity against H1 receptor.
In assay [6] the test system is Cavia porcellus. The assay can be described thus: Effective dose was tested in vivo for 50% inhibition by an H1 histamine-mediated bronchospasm in guinea pig. The class given is functional. As to conditions: Bronchiole.
For assay [7], the system named is Cavia porcellus. The assay can be described thus: Effective dose was tested in vivo for 50% inhibition by an electrically induced CNS hypertension model after iv administration. The format is functional. Summed up:
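H3 agonist activity was measured in a CNS hypertension model with intravenous dosing. Values are ED50 in mg/kg, or % of the activity of the reference H3 agonist at 0.3 mg/kg.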

Assay [8] has as its target Histamine H1 receptor (Cavia porcellus) (UniProt P31389). As to conditions: Ileum.
Assay [9] deals with Cavia porcellus. As to the kind of experiment: Effective dose was tested in vivo for 50% inhibition by an H1 histamine-mediated bronchospasm after iv administration in guinea pig. The format is functional. As to conditions: Bronchiole. Put shortly: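 Given intravenously and measured in an H1 histamine-mediated bronchospasm model. Value is expressed as ED50 in mg/kg.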

Sequence of Histamine H1 receptor (P31389 whole entry): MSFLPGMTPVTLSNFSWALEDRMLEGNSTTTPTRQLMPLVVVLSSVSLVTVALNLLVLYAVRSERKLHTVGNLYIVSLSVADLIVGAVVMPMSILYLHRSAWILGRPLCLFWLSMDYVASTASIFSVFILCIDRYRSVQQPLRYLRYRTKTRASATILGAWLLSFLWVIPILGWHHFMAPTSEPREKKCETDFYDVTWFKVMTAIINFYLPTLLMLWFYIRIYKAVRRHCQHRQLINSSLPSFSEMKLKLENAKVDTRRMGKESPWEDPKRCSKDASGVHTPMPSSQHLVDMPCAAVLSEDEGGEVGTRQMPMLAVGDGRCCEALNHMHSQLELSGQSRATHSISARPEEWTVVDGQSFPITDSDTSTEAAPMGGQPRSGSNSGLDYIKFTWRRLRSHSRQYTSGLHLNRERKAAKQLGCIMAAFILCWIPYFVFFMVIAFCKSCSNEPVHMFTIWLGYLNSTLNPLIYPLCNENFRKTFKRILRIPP
Sequence of Histamine H3 receptor (Q9JI35 whole entry): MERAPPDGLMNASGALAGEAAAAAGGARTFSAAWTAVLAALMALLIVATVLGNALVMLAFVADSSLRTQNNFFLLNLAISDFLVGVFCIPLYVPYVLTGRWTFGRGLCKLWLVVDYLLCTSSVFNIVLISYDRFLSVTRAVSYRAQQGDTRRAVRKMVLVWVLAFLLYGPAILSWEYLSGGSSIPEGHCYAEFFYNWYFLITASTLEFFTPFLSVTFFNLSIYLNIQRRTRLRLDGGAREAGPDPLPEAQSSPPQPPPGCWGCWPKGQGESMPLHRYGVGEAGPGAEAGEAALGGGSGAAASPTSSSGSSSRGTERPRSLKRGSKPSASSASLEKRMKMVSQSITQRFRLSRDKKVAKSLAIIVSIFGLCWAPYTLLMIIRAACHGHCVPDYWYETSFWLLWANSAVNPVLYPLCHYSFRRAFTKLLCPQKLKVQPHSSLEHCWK
Sequence of Histamine H3 receptor (Cavia porcellus) (Q9JI35 whole entry): as above
Sequence of Histamine H1 receptor (Cavia porcellus) (P31389 whole entry): as the sequence (P31389 whole entry) above

Turning to `C[C@H]1NCC[C@@H]1c1c[nH]cn1` [listing 1 of 2 here], the pD2 entry in assay [1] was “inactive”. Further, in assay [2], the pD2 worked out at 7.1.
In assay [3], `C[C@]1(N)CCCC[C@@H]1c1c[nH]cn1` (racemic) registered a Ki of more than 2 µM.
Same read-out and setting: to `N[C@H]1CCC[C@@H]1c1cnc[nH]1` (racemic) belongs 0.74 µM.
In the case of `C[C@@H]1NCC[C@H]1c1c[nH]cn1`, in [4], the pD2 result was “inactive”. The Ki in [3] is 0.033 µM; in assay [5], more than 10 µM.
As for `C[C@H]1NCC[C@@H]1c1c[nH]cn1` [listing 2 of 2 here], the results for the Ki in [3] and in assay [5] were 0.0028 µM and more than 10 µM, respectively. The ED50 in assay [6] was more than 100 mg/kg; in assay [7] it was 0.18 mg/kg.
As to `C[C@@]1(N)CCCC[C@@H]1c1cnc[nH]1` (racemic), the Ki in assay [3] is more than 2 µM.
On the same count and under the same terms, under `C[C@@H](N)[C@@H](C)c1c[nH]cn1` (racemic) stands 0.011 µM.
Turning to `C[C@@H](N)Cc1c[nH]cn1`, the Ki was 0.0015 µM in assay [3] and more than 10 µM in assay [5]. Also, the pD2 in assay [8] was found to be 5.4; in [2], 8.2. In addition, the ED50 in assay [9] worked out at 1.7 mg/kg; in [7], 0.1 mg/kg.
`C[C@H]1NCC[C@@H]1c1c[nH]cn1` (racemic) showed a Ki in [3] of 0.0087 µM.
The same measure, in the same setting: under `C[C@H](c1c[nH]cn1)[C@@H](C)N` (racemic) stands 0.0008 µM.
